From ChEMBL document CHEMBL1126811, “Fluorinated and iodinated dopamine agents: D2 imaging agents for PET and SPECT” (J Med Chem, 1993)
Values belong to the compound of their own block, whether it stands above or below them.

What was measured:
Rattus norvegicus [1] = experiment: Biodistribution of radioligand [125I]FIDA1 in muscle of rat after 30 minutes after an intravenous injection is given (average of 3 rats); format: ADME, organism-based, Muscle tissue; conditions: in vivo, 0.5 h
How it was run: (§1)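 Male Sprague–Dawley rats (225–300 g) were given 0.2 mL saline containing the radioiodinated ligand (8–10 μCi) into the femoral vein under ether anesthesia. They were killed at set times by cardiac excision. Organs were weighed and γ-counted against diluted aliquots of the injected dose and expressed as % dose/organ. Blood and muscle were taken as 7% and 40% of body weight. Three rats were used per point.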

Rattus norvegicus [2] = experiment: Uptake of radioligand [125I]-FIDA1 by cortex in rat after 30 minutes after an intravenous injection is given (average of 3 rats); format: ADME, organism-based; conditions: in vivo, 0.5 h
How it was run: (§2)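 Male Sprague–Dawley rats (225–300 g) under ether anesthesia received radioiodinated tracer (8–10 μCi in 0.2 mL saline) into the femoral vein. They were killed by cardiac excision at set times. Cortex, striatum, hippocampus and cerebellum were dissected, weighed and gamma-counted. Results are % dose/gram against diluted injected dose.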

Rattus norvegicus [3] = experiment: Biodistribution of radioligand [125I]FIDA1 in brain of rat after 30 minutes after an intravenous injection is given (average of 3 rats); format: ADME, organism-based; conditions: in vivo, 0.5 h; how it was run: as §1
Rattus norvegicus [4] = experiment: Biodistribution of radioligand [125I]FIDA1 in brain of rat after 60 minutes after an intravenous injection is given (average of 3 rats); format: ADME, organism-based; conditions: in vivo, 1 h; how it was run: as §1
Rattus norvegicus [5] = experiment: Biodistribution of radioligand [125I]FIDA1 in spleen of rat after 30 minutes after an intravenous injection is given (average of 3 rats); format: ADME, organism-based; conditions: in vivo, 0.5 h; how it was run: as §1
Rattus norvegicus [6] = experiment: Uptake of radioligand [125I]-FIDA1 by hippocampus in rat after 30 minutes after an intravenous injection is given (average of 3 rats); format: ADME, organism-based; conditions: in vivo, 0.5 h; how it was run: as §2
Rattus norvegicus [7] = experiment: Biodistribution of radioligand [125I]FIDA1 in spleen of rat after 2 minutes after an intravenous injection is given (average of 3 rats); format: ADME, organism-based; conditions: in vivo; how it was run: as §1
Rattus norvegicus [8] = experiment: Biodistribution of radioligand [125I]FIDA1 in thyroid of rat after 30 minutes after an intravenous injection is given (average of 3 rats); format: ADME, organism-based, Thyroid gland; conditions: in vivo, 0.5 h; how it was run: as §1
Rattus norvegicus [9] = experiment: Biodistribution of radioligand [125I]FIDA1 in lung of rat after 30 minutes after an intravenous injection is given (average of 3 rats); format: ADME, organism-based; conditions: in vivo, 0.5 h; how it was run: as §1
Rattus norvegicus [10] = experiment: Biodistribution of radioligand [125I]FIDA1 in liver of rat after 30 minutes after an intravenous injection is given (average of 3 rats); format: ADME, organism-based; conditions: in vivo, 0.5 h; how it was run: as §1
Rattus norvegicus [11] = experiment: Biodistribution of radioligand [125I]FIDA1 in skin of rat after 30 minutes after an intravenous injection is given (average of 3 rats); format: ADME, organism-based, Zone of skin; conditions: in vivo, 0.5 h; how it was run: as §1
Rattus norvegicus [12] = experiment: Uptake of radioligand [125I]FIDA1 by striatum in rat after 30 minutes after an intravenous injection is given (average of 3 rats); format: ADME, organism-based; conditions: in vivo, 0.5 h; how it was run: as §2
Rattus norvegicus [13] = experiment: Uptake of radioligand [125I]FIDA1 by hippocampus in rat after 2 minutes after an intravenous injection is given (average of 3 rats); format: ADME, organism-based; conditions: in vivo; how it was run: as §2
Rattus norvegicus [14] = experiment: Uptake of radioligand [125I]FIDA1 by cerebellum in rat after 30 minutes after an intravenous injection is given (average of 3 rats); format: ADME, organism-based; conditions: in vivo, 0.5 h; how it was run: as §2
Rattus norvegicus [15] = experiment: Biodistribution of radioligand [125I]FIDA1 in muscle of rat after 120 minutes after an intravenous injection is given (average of 3 rats); format: ADME, organism-based, Muscle tissue; conditions: in vivo, 2 h; how it was run: as §1
Rattus norvegicus [16] = experiment: Biodistribution of radioligand [125I]FIDA1 in heart of rat after 30 minutes after an intravenous injection is given (average of 3 rats); format: ADME, organism-based; conditions: in vivo, 0.5 h; how it was run: as §1
Rattus norvegicus [17] = experiment: Uptake of radioligand [125I]FIDA1 by hippocampus in rat after 120 minutes after an intravenous injection is given (average of 3 rats); format: ADME, organism-based; conditions: in vivo, 2 h; how it was run: as §2
Rattus norvegicus [18] = experiment: Biodistribution of radioligand [125I]FIDA1 in blood of rat after 120 minutes after an intravenous injection is given (average of 3 rats); format: ADME, organism-based; conditions: in vivo, 2 h; how it was run: as §1
Rattus norvegicus [19] = experiment: Biodistribution of radioligand [125I]FIDA1 in blood of rat after 30 minutes after an intravenous injection is given (average of 3 rats); format: ADME, organism-based; conditions: in vivo, 0.5 h; how it was run: as §1
Rattus norvegicus [20] = experiment: Uptake of radioligand [125I]FIDA1 by hippocampus in rat after 60 minutes after an intravenous injection is given (average of 3 rats); format: ADME, organism-based; conditions: in vivo, 1 h; how it was run: as §2
Rattus norvegicus [21] = experiment: Biodistribution of radioligand [125I]FIDA1 in thyroid of rat after 30 minutes after an intravenous injection is given (average of 2 rats); format: ADME, organism-based, Thyroid gland; conditions: in vivo, 0.5 h
Rattus norvegicus [22] = experiment: Uptake of radioligand [125I]FIDA1 by hippo-campus in rat after 30 minutes after an intravenous injection is given (average of 2 rats); format: ADME, organism-based; conditions: in vivo, 0.5 h; how it was run: as §2
Rattus norvegicus [23] = experiment: Biodistribution of radioligand [125I]FIDA1 in muscle of rat after 120 minutes after an intravenous injection is given (average of 2 rats); format: ADME, organism-based, Muscle tissue; conditions: in vivo, 2 h
Rattus norvegicus [24] = experiment: Uptake of radioligand [125I]-FIDA1 by cerebellum in rat after 30 minutes after an intravenous injection is given (average of 2 rats); format: ADME, organism-based; conditions: in vivo, 0.5 h; how it was run: as §2
Rattus norvegicus [25] = experiment: Biodistribution of radioligand [125I]FIDA1 in spleen of rat after 30 minutes after an intravenous injection is given (average of 2 rats); format: ADME, organism-based; conditions: in vivo, 0.5 h
Rattus norvegicus [26] = experiment: Uptake of radioligand [125I]FIDA1 by hippo-campus in rat after 120 minutes after an intravenous injection is given (average of 3 rats); format: ADME, organism-based; conditions: in vivo, 2 h; how it was run: as §2
Rattus norvegicus [27] = experiment: Biodistribution of radioligand [125I]FIDA1 in liver of rat after 30 minutes after an intravenous injection is given (average of 2 rats); format: ADME, organism-based; conditions: in vivo, 0.5 h
Rattus norvegicus [28] = experiment: Biodistribution of radioligand [125I]FIDA1 in muscle of rat after 30 minutes after an intravenous injection is given (average of 2 rats); format: ADME, organism-based, Muscle tissue; conditions: in vivo, 0.5 h
Rattus norvegicus [29] = experiment: Uptake of radioligand [125I]FIDA1 by striatum in rat after 30 minutes after an intravenous injection is given (average of 2 rats); format: ADME, organism-based; conditions: in vivo, 0.5 h; how it was run: as §2
Rattus norvegicus [30] = experiment: Uptake of radioligand [125I]FIDA1 by hippo-campus in rat after 2 minutes after an intravenous injection is given (average of 3 rats); format: ADME, organism-based; conditions: in vivo; how it was run: as §2
Rattus norvegicus [31] = experiment: Biodistribution of radioligand [125I]FIDA1 in brain of rat after 30 minutes after an intravenous injection is given (average of 2 rats); format: ADME, organism-based; conditions: in vivo, 0.5 h
Rattus norvegicus [32] = experiment: Biodistribution of radioligand [125I]FIDA1 in lung of rat after 30 minutes after an intravenous injection is given (average of 2 rats); format: ADME, organism-based; conditions: in vivo, 0.5 h
Rattus norvegicus [33] = experiment: Uptake of radioligand [125I]FIDA1 by cortex in rat after 30 minutes after an intravenous injection is given (average of 2 rats); format: ADME, organism-based; conditions: in vivo, 0.5 h; how it was run: as §2
Rattus norvegicus [34] = experiment: Uptake of radioligand [125I]-FIDA1 by hippo-campus in rat after 60 minutes after an intravenous injection is given (average of 3 rats); format: ADME, organism-based; conditions: in vivo, 1 h; how it was run: as §2
Rattus norvegicus [35] = experiment: Biodistribution of radioligand [125I]FIDA1 in skin of rat after 30 minutes after an intravenous injection is given (average of 2 rats); format: ADME, organism-based, Zone of skin; conditions: in vivo, 0.5 h
Rattus norvegicus [36] = experiment: Biodistribution of radioligand [125I]FIDA1 in heart of rat after 30 minutes after an intravenous injection is given (average of 2 rats); format: ADME, organism-based; conditions: in vivo, 0.5 h

Dose/organ (Rattus norvegicus [1]): 8.24%
Dose/g (Rattus norvegicus [2]): 0.05%
Dose/organ (Rattus norvegicus [3]): 0.11%
Dose/organ (Rattus norvegicus [4]): 0.05%
Dose/organ (Rattus norvegicus [5]): 0.31%
Dose/g (Rattus norvegicus [6]): 0.05%
Dose/organ (Rattus norvegicus [7]): 0.7%
Dose/organ (Rattus norvegicus [8]): 0.03%
Dose/organ (Rattus norvegicus [9]): 0.66%
Dose/organ (Rattus norvegicus [10]): 22.4%
Dose/organ (Rattus norvegicus [11]): 4.97%
Dose/g (Rattus norvegicus [12]): 0.24%
Dose/g (Rattus norvegicus [13]): 0.25%
Dose/g (Rattus norvegicus [14]): 0.03%
Dose/organ (Rattus norvegicus [15]): 0.76%
Dose/organ (Rattus norvegicus [16]): 0.14%
Dose/g (Rattus norvegicus [17]): 0.0006%
Dose/organ (Rattus norvegicus [18]): 0.51%
Dose/organ (Rattus norvegicus [19]): 1.91%
Dose/g (Rattus norvegicus [20]): 0.007%
Compound: CCN1CCC[C@H]1CNC(=O)c1cc(I)cc(OC)c1OCCF

Dose/organ (Rattus norvegicus [21]): 0.04%
Dose/g (Rattus norvegicus [22]): 0.14%
Dose/organ (Rattus norvegicus [4]): 0.1%
Dose/organ (Rattus norvegicus [23]): 2.04%
Dose/g (Rattus norvegicus [24]): 0.09%
Dose/organ (Rattus norvegicus [7]): 1.19%
Dose/organ (Rattus norvegicus [25]): 0.43%
Dose/g (Rattus norvegicus [26]): 0.01%
Dose/organ (Rattus norvegicus [27]): 12.69%
Dose/organ (Rattus norvegicus [28]): 10.87%
Dose/g (Rattus norvegicus [29]): 0.4%
Dose/g (Rattus norvegicus [30]): 0.47%
Dose/organ (Rattus norvegicus [31]): 0.21%
Dose/organ (Rattus norvegicus [19]): 0.87%
Dose/organ (Rattus norvegicus [32]): 1.06%
Dose/g (Rattus norvegicus [33]): 0.14%
Dose/g (Rattus norvegicus [34]): 0.05%
Dose/organ (Rattus norvegicus [35]): 7.04%
Dose/organ (Rattus norvegicus [36]): 0.16%
Compound: COc1cc(I)cc(C(=O)NC[C@@H]2CCCN2Cc2ccc(F)cc2)c1OC
